Assay results gathered from unrelated publications.
Protocols differ between the studies behind these lines.
LATS2: Serine/threonine-protein kinase LATS2 (LATS2, Homo sapiens, UniProt Q9NRM7)
AKR1B1: Aldo-keto reductase family 1 member B1 (AKR1B1, Homo sapiens, UniProt P15121)

| Structure (SMILES) | target | read-out | mode | technique | IC50 |
| --- | --- | --- | --- | --- | --- |
| Cc1cc(-c2ccnc3[nH]cc(F)c23)cc(F)c1[C@@]1(O)[C@H](C)CN(C(=O)CN)C[C@@H]1C | LATS2 | target engagement in cells | – | BRET | 0.0051 µM |
| COc1cc(/C=N/NC(=S)NN=Cc2cccs2)ccc1Oc1ccnc2cc(Cl)ccc12 | AKR1B1 | enzyme activity | inhibitor | absorbance | 19.7 µM |
| Cc1cn([C@H]2C[C@H](OP(=O)(O)OC[C@H]3O[C@@H](n4cc(C)c(=O)[nH]c4=O)C[C@@H]3O)[C@@H](COP(=O)(O)OP(=O)(O)O)O2)c(=O)[nH]c1=O | dgt (Salmonella enterica, UniProt A0A5H6DAK1) | enzyme activity | inhibitor | – | 19.7 µM |
| O=C(Nc1c[nH]nc1-c1nc2cc(CN3CCOCC3)ccc2[nH]1)NC1CC1 | LATS2 | enzyme activity | inhibitor | radiometric | 0.114 µM |
| Clc1ccc(Nc2ccncc2)cc1Cl | Endonuclease 8-like 1 (NEIL1, Homo sapiens, UniProt Q96FI4) | enzyme activity | inhibitor | – | > 99 µM |
| COc1cc(/C=N/NC(=S)N/N=C/c2ccc(C=O)cc2)ccc1Oc1ccnc2cc(Cl)ccc12 | AKR1B1 | enzyme activity | inhibitor | absorbance | 12.9 µM |
| COc1c(Cl)cccc1Nc1c(-c2ccncc2OC[C@@H]2COCCO2)[nH]c2c1C(=O)NCC2 | Tyrosine-protein kinase Lck (LCK, Homo sapiens, UniProt P06239) | enzyme activity | inhibitor | TR-FRET | 1.12 µM |
| C[C@@H]1CNC[C@H](C)[C@@]1(O)c1ccc(-c2ccnc3[nH]cc(F)c23)cc1 | LATS2 | enzyme activity | inhibitor | radiometric | 0.0087 µM |
| O=C(O[C@@H]1[C@@H](O)[C@H](Oc2cc(O)c3c(c2)O[C@H](c2ccccc2)CC3=O)O[C@@H]2COC(=O)c3cc(O)c(O)c(O)c3-c3c(cc(O)c(O)c3O)C(=O)O[C@@H]12)c1cc(O)c(O)c(O)c1 | Thioredoxin domain-containing protein 5 (TXNDC5, Homo sapiens, UniProt Q8NBS9) | enzyme activity | inhibitor | fluorescence | 3.9 µM |
| COc1cc(/C=N/NC(=S)NN=Cc2ccc([N+](=O)[O-])o2)ccc1Oc1ccnc2cc(Cl)ccc12 | AKR1B1 | enzyme activity | inhibitor | absorbance | 7.85 µM |
| Cc1cc2c(cc1C)N[C@H](c1ccccc1)[C@@H](O)C(=O)N2 | Tyrosine-protein kinase JAK2 (JAK2, Homo sapiens, UniProt O60674) | enzyme activity | inhibitor | ELISA | 0.343 µM |
| COc1cc(/C=N/NC(=S)N/N=C/c2ccc(Cl)cc2)ccc1Oc1ccnc2cc(Cl)ccc12 | AKR1B1 | enzyme activity | inhibitor | absorbance | 14.9 µM |
| OC1(c2ccc(-c3ccnc4[nH]cc(F)c34)cc2)CCNC1 (stereo not drawn) | LATS2 | enzyme activity | inhibitor | radiometric | 0.0084 µM |
| O=C(NC1CCC2(CCCC2)CC1)c1ccc(-c2ccccc2)cc1 | Transient receptor potential cation channel subfamily M member 8 (TRPM8, Homo sapiens, UniProt Q7Z2W7) | ion current | – | patch clamp | 0.106 µM |
| COc1cc(/C=N/NC(=S)NN=Cc2scnc2C)ccc1Oc1ccnc2cc(Cl)ccc12 | AKR1B1 | enzyme activity | inhibitor | absorbance | 17.8 µM |
